Activity calls are given as the source filed them.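 The calls were made as follows, unless noted: active = viability at or below 10% of carrier control in both of two separate runs; inconclusive = viability at or below 10% in only one of the two runs; inactive = the rest.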
What was measured:
[1] = reducers of endogenous Her2 protein level, primary screen, SKBR3 breast tumor cells, AlphaScreen, ATP viability (AID 461;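 active = Her2 level under about 52% in both replicate screens, with viability over 70% of control, limit read from the data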;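 as to Her2 level: lower value means less Her2 protein in the cells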;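 as to viability: percent of carrier control wells set as 100% viability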); conditions: 18-24 h, measured here: SKBR3 viability, ATP luminescence, at 10 µM
[2] = biological target: Receptor tyrosine-protein kinase erbB-2 (Homo sapiens) (UniProt P04626); assay: as above; conditions: 18-24 h, at 10 µM, stronger effect = lower value
Sequence of Receptor tyrosine-protein kinase erbB-2 (Homo sapiens) (P04626 whole entry, looked up): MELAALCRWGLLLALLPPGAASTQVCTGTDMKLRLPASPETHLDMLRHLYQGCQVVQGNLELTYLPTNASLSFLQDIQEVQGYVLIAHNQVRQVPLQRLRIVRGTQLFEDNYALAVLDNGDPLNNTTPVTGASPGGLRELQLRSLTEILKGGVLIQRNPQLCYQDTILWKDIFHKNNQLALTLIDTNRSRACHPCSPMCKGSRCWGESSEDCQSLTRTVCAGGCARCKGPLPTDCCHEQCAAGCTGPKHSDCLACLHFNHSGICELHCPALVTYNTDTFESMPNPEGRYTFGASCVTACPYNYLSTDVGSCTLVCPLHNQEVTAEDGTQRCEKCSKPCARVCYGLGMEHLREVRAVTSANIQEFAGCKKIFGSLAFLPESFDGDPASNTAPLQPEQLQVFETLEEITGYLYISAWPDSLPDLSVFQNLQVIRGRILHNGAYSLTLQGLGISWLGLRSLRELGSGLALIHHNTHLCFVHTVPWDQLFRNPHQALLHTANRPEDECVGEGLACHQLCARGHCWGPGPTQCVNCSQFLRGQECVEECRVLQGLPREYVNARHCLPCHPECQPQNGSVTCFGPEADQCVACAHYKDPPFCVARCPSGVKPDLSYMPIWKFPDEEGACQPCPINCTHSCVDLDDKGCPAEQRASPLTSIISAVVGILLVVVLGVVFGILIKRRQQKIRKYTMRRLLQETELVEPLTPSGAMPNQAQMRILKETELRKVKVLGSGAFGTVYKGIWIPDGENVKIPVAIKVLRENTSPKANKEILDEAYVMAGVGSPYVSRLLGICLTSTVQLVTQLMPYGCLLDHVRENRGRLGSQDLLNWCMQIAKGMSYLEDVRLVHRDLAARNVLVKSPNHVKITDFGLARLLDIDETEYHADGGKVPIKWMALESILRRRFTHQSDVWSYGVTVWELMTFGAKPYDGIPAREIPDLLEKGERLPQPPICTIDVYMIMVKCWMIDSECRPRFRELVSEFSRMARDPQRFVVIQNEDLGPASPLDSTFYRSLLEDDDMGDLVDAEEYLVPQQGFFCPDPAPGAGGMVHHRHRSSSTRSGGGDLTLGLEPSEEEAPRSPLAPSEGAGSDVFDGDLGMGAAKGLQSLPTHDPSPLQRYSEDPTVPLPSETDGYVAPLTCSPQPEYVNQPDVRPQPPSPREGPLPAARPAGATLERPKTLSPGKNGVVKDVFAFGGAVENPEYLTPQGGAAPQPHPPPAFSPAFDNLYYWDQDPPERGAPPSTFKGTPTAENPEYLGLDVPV

[3] = SK-BR-3 cell growth inhibitors, pilot screen, 24 h, human (AID 572); conditions: SK-BR-3 viability, CellTiter-Glo luminescence, at 10 µM, stronger effect = lower value;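 also: compound exposure lasted between 18 and 24 h rather than exactly 24 h; 100% = carrier-treated control wells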
[4] = HUVEC growth inhibition – cell-based, human, primary screen (AID 575;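 active = viability at or below 30% in both replicate assays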;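 also: 100% = median of untreated cell wells with 0.1% DMSO on each plate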); conditions: HUVEC proliferation, CellTiter-Glo luminescence, 72 h; at 10 µM; stronger effect = lower value
Method in brief: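 material = primary HUVEC, no more than 12 passages | input = 1250 cells per well | controls = vehicle and MePR control wells | measured by = CTG luminescence | times = 72 h compound incubation | format = collagen-coated 384-well format | read-out = % viability vs DMSO wells | doses = single 10 µM dose, 0.1% DMSO, from 5x medium stock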

[5] = growth inhibitors of H69AR lung tumor, primary screen, human, duplicate replicates (AID 580;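 active = viability at or under a set limit in both replicates, limit being median viability minus 3 SD, cut at about 48% in these data, passing the limit was not always enough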;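 also: 100% = mean luminescence of untreated wells and 0% = no signal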); conditions: H69AR lung tumor cells viability, ATP luminescence, 72 h; at 10 µM; stronger effect = lower value
[6] = reversal of MRP1-mediated doxorubicin resistance, pilot screen, H69AR cells, doxorubicin co-treatment (AID 601;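 active = viability loss from added drug above about 55%, and viability with drug at most 40%, in both replicates, limit read from the data, passing the limit was not always enough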); conditions: CellTiter-Glo, 72 h, at 10 µM; for differential viability (reversal): stronger effect = higher value
[7] = 384-well plate pilot, post-Golgi transport modulator project, inhibition of yeast transport mutant growth (AID 636; in the data active = inhibition above about 31%); conditions: absorbance 615 nm, about 18 h, stronger effect = higher value
[8] = growth suppression of yeast trafficking mutant, preliminary HTS, modulators of trafficking downstream of Golgi apparatus project, 1536-format plate, OD 615 nm (AID 637; in the data active = inhibition above about 30%); conditions: yeast transport mutant growth, absorbance 615 nm, 18 h; stronger effect = higher value
[9] = H69AR cells + 2 uM doxorubicin, measured here: viability with 2 uM doxorubicin, stronger effect = lower value
[10] = H69AR cells, compound alone cytotoxicity

Row | Structure (SMILES) | viability [1] [%] | Her2 level [2] | viability [3] | viability [4] | viability [5] | differential viability (reversal) ([6]; H69AR cells + 2 uM doxorubicin) | viability [6, 9] [%] | viability [6, 10] [%] | inhibition [7] | inhibition [8]
1 | COC1CCCCC1NS(=O)(=O)c1ccccc1 (stereo not given) | 106 | 96.5% (inactive) | 106% (inactive) | 97.8% (inactive) | 97.7% (inactive) | 1.47% (inactive) | 96.2 | 97.7 | -3.59% (inactive) | 3.17% (inactive)
2 | Cc1sc2nc(SCC(=O)Nc3c(C)n(C)n(-c4ccccc4)c3=O)n(C)c(=O)c2c1C | 102 | 95.5% (inactive) | 102% (inactive) | 95.4% (inactive) | 97.3% (inactive) | 1.12% (inactive) | 96.2 | 97.3 | 0% (inactive) | 1.15% (inactive)
3 | CCOC(=O)c1[nH]c(C)c(C(=O)Nc2cc(OC)ccc2OC)c1C | 81 | 65% (inactive) | 81% (inactive) | 47.4% (inactive) | 25.5% (active) | -45.8% (inactive) | 71.3 | 25.5 | -2.24% (inactive) | -4.92% (inactive)
4 | O=C(NC1CCCCCC1)C1CCCN(S(=O)(=O)c2cccs2)C1 (stereo not given) | 90 | 118% (inactive) | 90% (inactive) | 101% (inactive) | 105% (inactive) | 17.6% (inactive) | 87.8 | 105 | -0.92% (inactive) | -6.5% (inactive)
5 | O=C(CN(c1ccccc1)S(=O)(=O)c1ccccc1)N1CCN(Cc2ccc3c(c2)OCO3)CC1 | 104 | 73% (inactive) | 104% (inactive) | 92.7% (inactive) | 96.9% (inactive) | 5.03% (inactive) | 91.8 | 96.9 | -6% (inactive) | 0.32% (inactive)
6 | C1=Nc2c(NCc3ccccc3)ncnc2Oc2ccccc21 | 83 | 84.5% (inactive) | 83% (inactive) | 80.6% (inactive) | 91.7% (inactive) | 7.99% (inactive) | 83.7 | 91.7 | 2.13% (inactive) | 0.16% (inactive)
7 | CCOc1cc(C2NC(=O)N(C)C(C)=C2C(=O)OC)cc(Br)c1O (stereo not given) | 112 | 79.5% (inactive) | 112% (inactive) | 69.9% (inactive) | 93.8% (inactive) | 21.3% (inactive) | 72.6 | 93.8 | -4.73% (inactive) | 4.44% (inactive)
8 | CN(CC(O)COc1ccc(OCC(O)CN(C)C2CCCCC2)cc1)C1CCCCC1 (stereo not given) | 88 | 82% (inactive) | 88% (inactive) | 65.5% (inactive) | 89.9% (inactive) | 10.4% (inactive) | 79.5 | 89.9 | -5.66% (inactive) | 4.6% (inactive)
9 | Cc1ccc(S(=O)(=O)N2CCN(C(=O)CSc3nnnn3C)C2)cc1 | 110 | 104% (inactive) | 110% (inactive) | 85.3% (inactive) | 102% (inactive) | 1.78% (inactive) | 101 | 102 | -0.66% (inactive) | 0.17% (inactive)
10 | COC(=O)c1[nH]c2ccccc2c1NS(=O)(=O)c1ccc(OC)cc1OC | 88.5 | 82% (inactive) | 88.5% (inactive) | 96.8% (inactive) | 84% (inactive) | -15.4% (inactive) | 99.4 | 84 | -5.26% (inactive) | -3.82% (inactive)
11 | O=C(O)c1cccc(NC(=O)C2C3C=CC(C3)C2C(=O)OCC(F)(F)C(F)F)c1 (stereo not given) | 102 | 91.5% (inactive) | 102% (inactive) | 94% (inactive) | 89% (inactive) | 0.695% (inactive) | 88.3 | 89 | -5.79% (inactive) | -1.33% (inactive)
12 | COCc1nnc(NS(=O)(=O)c2ccc(Br)cc2)s1 | 99.5 | 92% (inactive) | 99.5% (inactive) | 108% (inactive) | 91.3% (inactive) | -4.46% (inactive) | 95.8 | 91.3 | -5.2% (inactive) | -1.75% (inactive)
13 | CCOC(=O)N1CCC(NC(=O)c2ccc(OC)c(CN3CC(=O)N4CCCC4C3=O)c2)CC1 (stereo not given) | 93.5 | 93% (inactive) | 93.5% (inactive) | 111% (inactive) | 96% (inactive) | 10% (inactive) | 85.9 | 96 | -5.92% (inactive) | -3.49% (inactive)
14 | Cc1c(NC(=O)c2coc(=O)c(Br)c2)c(=O)n(-c2ccccc2)n1C | 85 | 27.5% (active) | 85% (inactive) | 72.9% (inactive) | 1.47% (active) | -0.165% (inactive) | 1.64 | 1.47 | -4.55% (inactive) | -4.92% (inactive)
15 | COc1ccc(N2CCN(C(=O)CSc3nnc(Cn4nnc5ccccc54)n3C)CC2)cc1 | 99.5 | 111% (inactive) | 99.5% (inactive) | 108% (inactive) | 103% (inactive) | 11.4% (inactive) | 92.1 | 103 | -1.97% (inactive) | -6.61% (inactive)
16 | CC(C)Oc1ccc(C2C(C(=O)c3ccco3)=C(O)C(=O)N2CCCN(C)C)cc1 (stereo not given) | 89 | 99.5% (inactive) | 89% (inactive) | 118% (inactive) | 110% (inactive) | 8.15% (inactive) | 102 | 110 | -1.18% (inactive) | 8.2% (inactive)
17 | CC(C)[C@H](NC(=O)NCc1ccc(Cl)cc1)C(=O)O | 86 | 77% (inactive) | 86% (inactive) | 89.1% (inactive) | 103% (inactive) | 11.2% (inactive) | 91.9 | 103 | -4% (inactive) | -4.75% (inactive)
18 | Cc1cc2oc(C(=O)NC3CCS(=O)(=O)C3)c(C)c2cc1C (stereo not given) | 99.5 | 98% (inactive) | 99.5% (inactive) | 97.7% (inactive) | 93.7% (inactive) | 22.6% (inactive) | 71 | 93.7 | 1.45% (inactive) | 1.48% (inactive)
19 | Cn1c(SCC(=O)c2ccc(-c3ccccc3)cc2)nnc1-c1ccco1 | 120 | 93.5% (inactive) | 120% (inactive) | 93.7% (inactive) | 88.1% (inactive) | -2.98% (inactive) | 91.1 | 88.1 | -5.6% (inactive) | 9.68% (inactive)
20 | Cc1ccc(-n2c(SCC3CCCCO3)nnc2-c2ccco2)cc1 (stereo not given) | 89 | 83% (inactive) | 89% (inactive) | 102% (inactive) | 91.4% (inactive) | 15.5% (inactive) | 75.9 | 91.4 | 0% (inactive) | -8.5% (inactive)
21 | COc1ccccc1N(C)S(=O)(=O)c1ccc(C(=O)NC2=NCCS2)cc1 | 104 | 95% (inactive) | 104% (inactive) | 85.8% (inactive) | 96.2% (inactive) | -3.23% (inactive) | 99.5 | 96.2 | 0% (inactive) | -5.4% (inactive)
22 | COCCn1c(CN2CCN(c3ccccc3F)CC2)nc2c1c(=O)n(C)c(=O)n2C | 105 | 138% (inactive) | 105% (inactive) | 84.5% (inactive) | 95.8% (inactive) | 0.255% (inactive) | 95.6 | 95.8 | -1.2% (inactive) | 1.5% (inactive)
23 | Cn1nnc2c(sc3nc(N4CCOCC4)c4c(c32)CCCC4)c1=O | 100 | 114% (inactive) | 100% (inactive) | 90.9% (inactive) | 81.6% (inactive) | -7.71% (inactive) | 89.3 | 81.6 | -0.53% (inactive) | -5.08% (inactive)
24 | COC(=O)CSc1nc2sc3c(c2c(=O)n1C1CCCCC1)CCN(C)C3 | 102 | 75.5% (inactive) | 102% (inactive) | 84.7% (inactive) | 95% (inactive) | 2.91% (inactive) | 92.1 | 95 | -5.66% (inactive) | 1.83% (inactive)
25 | O=C(CN1C(=O)COCC1=O)N1CCOCC1 | 91 | 86.5% (inactive) | 91% (inactive) | 104% (inactive) | 96.9% (inactive) | -0.64% (inactive) | 97.5 | 96.9 | 0.26% (inactive) | 0% (inactive)
26 | O=C(CN(Cc1cccs1)C(=O)CNS(=O)(=O)c1ccccc1)NCc1ccco1 | 98 | 96.5% (inactive) | 98% (inactive) | 101% (inactive) | 101% (inactive) | 12.7% (inactive) | 88 | 101 | 0.13% (inactive) | -3.33% (inactive)
27 | CC(CCc1ccccc1)NC(=O)c1ccc(Br)o1 (stereo not given) | 110 | 86% (inactive) | 110% (inactive) | 88.5% (inactive) | 93.5% (inactive) | 9.45% (inactive) | 84 | 93.5 | -4.93% (inactive) | 0.63% (inactive)
28 | CC(C)COc1ccc(-c2nnn(CC(=O)N3CCCC3)n2)cc1 | 86 | 85% (inactive) | 86% (inactive) | 108% (inactive) | 104% (inactive) | 14.9% (inactive) | 88.9 | 104 | -8.67% (inactive) | 16.9% (inactive)
